Results on three molecules are retold here after ChEMBL document CHEMBL4257469, “Deciphering the role of hydrophobic and hydrophilic bile acids in angiogenesis using in vitro and in vivo model systems” (Medchemcomm, 2017).

Data set [1] deals with HUVEC. Kind of data set: Antiangiogenic activity in HUVEC assessed as inhibition of endothelial tube formation at 25 uM after overnight incubation by inverted microscopic analysis. The data set is classed as functional, cell-based. The following applies: Homo sapiens. Summed up: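 HUVECs at passages 2–5 were seeded at 2 × 10^5 cells per well on a gelled basement membrane matrix, made as Matrigel mixed 1:1 with plain EBM-2. Bile acids were added at 12.5 and 25 μM, with DMSO as vehicle control, and cells were treated overnight. Bright-field images were taken at 10× from five fields per well. Nodes and tube lengths were quantified. Runs were in triplicate; statistics by one-way ANOVA (Dunnett).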

The species named for data set [2] is Danio rerio. The experiment in a line: Toxicity in zebrafish embryo assessed as reduction in embryo survival up to 50 uM. The data set is classed as organism-based. The conditions noted are these: in vivo.
The species entered for data set [3] is Danio rerio. The experiment in a line: Antiangiogenic activity in Tg(fli:eGFP) zebrafish embryo assessed as effect on phynotypic changes at 6.25 to 12.5 uM after 72 hrs post fertilization by fluorescence microscopic analysis. The format is functional, organism-based. A digest of the protocol:
(§1)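 Tg(fli1:eGFP) zebrafish embryos were selected at 48 hpf, 20–25 per well, and exposed to bile acids at 6.25, 12.5 and 25 μM in embryo water from DMSO stocks. Vehicle was 0.1% DMSO. At 72 hpf the solutions were replaced with fresh embryo water. Embryos were anesthetized with tricaine and imaged by stereo and fluorescence microscopy for sub-intestinal vessel sprouting and branching. Two experiments, 50 embryos per group.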

Data set [4] relates to HUVEC. Kind of data set: Cytotoxicity against HUVEC assessed as reduction in cell viability at 6.25 to 100 uM after 24 hrs by MTT assay. The conditions noted are these: human. The format is cell-based. A digest of the protocol: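 HUVECs at passages 2–5 were seeded at 5 × 10^3 cells per well in complete EBM-2 and allowed to adhere for 24 h. They were serum-starved 4 h, then given serially diluted bile acids (100 to 6.25 μM) in complete medium for 24 h. MTT was added for 4 h at 37 °C. Formazan was dissolved in DMSO and absorbance read at 550 nm. Three independent experiments.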
A general note: Formazan colour is commonly taken as a measure of viable cells.

For data set [5], the system named is HUVEC. Kind of data set: Cytotoxicity against HUVEC assessed as reduction in cell death up to 12.5 uM after 24 hrs by MTT assay. The conditions noted are these: human. The format is cell-based. Summed up:
(§2)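 HUVECs (passages 2–5, complete EBM-2) seeded at 5 × 10³ cells/well and left 24 h to adhere. Serum-starved 4 h, then exposed to bile acids (serial dilutions, 100 to 6.25 μM) in complete medium for 24 h. MTT added for 4 h at 37 °C, formazan dissolved in DMSO, absorbance read at 550 nm. Run in triplicate; three independent experiments.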

Data set [6] is filed under the species Danio rerio. The experiment in a line: Antiangiogenic activity in Tg(fli:eGFP) zebrafish embryo assessed as abnormality in vasculature in developing embryos at 25 uM after 72 hrs post fertilization by fluorescence microscopic analysis. The data set is classed as functional, organism-based. The conditions noted are these: 12.5 uM, in the assay text read “12.5 uM” for “25 uM”. A digest of the protocol: as §1

For data set [7], the species on record is Danio rerio. Kind of data set: Toxicity in Tg(fli:eGFP) zebrafish embryo assessed as embryo death at 25 uM after 72 hrs post fertilization by fluorescence microscopic analysis. The data set is classed as organism-based. The following applies: in vivo. A digest of the protocol: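 Tg(fli1:eGFP) embryos selected at 48 hpf, 20–25 per well, raised at 28.5 °C. Bile acids (DMSO stock, diluted in embryo water) given at 6.25, 12.5 or 25 μM; 0.1% DMSO as vehicle control. Solutions replaced with fresh water at 72 hpf, embryos anaesthetised with tricaine and sub-intestinal vessels imaged by fluorescence. Scored as percentage of embryos; two experiments, 50 embryos/group.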

For data set [8], the species on record is Danio rerio. Kind of data set: Antiangiogenic activity in Tg(fli:eGFP) zebrafish embryo assessed as vascular modification by measuring formation of irregular pattern of branches at 12.5 uM after 72 hrs post fertilization by fluorescence microscopic analysis. The format is functional, organism-based. Summed up: as §1
For data set [9], the species on record is Danio rerio. The experiment in a line: Pro-angiogenic activity in Tg(fli:eGFP) zebrafish embryo assessed as thickening of vessels at 6.25 uM after 72 hrs post fertilization by fluorescence microscopic analysis. The data set is classed as functional, organism-based. Summed up:
as §1

Data set [10] is filed under the species Danio rerio. The experiment in a line: Pro-angiogenic activity in Tg(fli:eGFP) zebrafish embryo assessed as sprouting of vessels at 6.25 uM after 72 hrs post fertilization by fluorescence microscopic analysis. The format is functional, organism-based. A digest of the protocol:
as §1

The test system of data set [11] is HUVEC. The experiment in a line: Cytotoxicity against HUVEC assessed as reduction in cell viability at >25 uM after 24 hrs by MTT assay. The conditions noted are these: human. The format is cell-based. Summed up:
as §2

For data set [12], the system named is HUVEC. The experiment in a line: Antiangiogenic activity in HUVEC assessed as induction of irregular stress fiber formation at 12.5 uM after overnight incubation by FITC-conjugated phalloidin staining based confocal microscopic analysis. The format is functional, cell-based. The following applies: Homo sapiens. Summed up: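 HUVECs grown to 70% confluency on coverslips and treated with bile acids overnight. Fixed in 4% paraformaldehyde for 5 min and blocked with 1% BSA/0.1% Triton X-100 for 2 h. Stained with anti-VE-cadherin (1:200, 4 °C overnight) plus Alexa-488 secondary, FITC-phalloidin (1:100) for F-actin, and DAPI. Confocal imaging; repeated twice.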

For data set [13], the system named is HUVEC. The experiment in a line: Antiangiogenic activity in HUVEC assessed as decrease in tube length at 12.5 uM after overnight incubation by inverted microscopic analysis. The data set is classed as functional, cell-based. The conditions noted are these: Homo sapiens. Summed up:
(§3)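 Wells coated with Matigel:plain EBM-2 (1:1). HUVECs added at 2 × 10⁵ cells/well with bile acid (12.5 or 25 μM) or vehicle and left overnight. Bright-field images at 10× from five fields per well; nodes and tube lengths counted. Triplicate, three independent experiments; one-way ANOVA with Dunnett's test.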

Data set [14] concerns HUVEC. The experiment in a line: Antimigratory activity in HUVEC assessed as reduction in wound healing at 12.5 uM after 18 to 24 hrs by phase contrast microscopic analysis. The following applies: Homo sapiens. The data set is classed as functional, cell-based. Summed up:
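HUVECs grown to a confluent monolayer in 12-well plates and serum-deprived overnight. Scratched with a p200 tip, washed with DPBS, then given complete EBM-2 with 12.5 μM bile acid or DMSO vehicle. Imaged from a marked reference point at 0 h and after 18–24 h (phase contrast, 10×); percentage of migrated cells versus control. Triplicate; Dunnett's test.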

The test system of data set [15] is HUVEC. The experiment in a line: Decrease in VEGFR1 m-RNA expression in HUVEC at 12.5 uM after 12 to 24 hrs by RT-qPCR analysis relative to control. The format is functional, Homo sapiens. Summed up: (§4)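 HUVECs treated with 12.5 μM bile acid or DMSO for 12 and 24 h. Total RNA extracted and 1 μg reverse-transcribed. SYBR-green qPCR for VEGFR1/VEGFR2: 95 °C 10 min, then 40 cycles of 95 °C 5 s / 60 °C 30 s. ΔΔCT normalised to GAPDH and expressed as fold change over control; repeated twice.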

Data set [16] deals with HUVEC. Kind of data set: Antiangiogenic activity in HUVEC assessed as decrease in number of nodes at 12.5 uM after overnight incubation by inverted microscopic analysis. The format is functional, cell-based. The conditions noted are these: Homo sapiens. Summed up: as §3
Data set [17] is filed under the species Danio rerio. The experiment in a line: Toxicity in Tg(fli:eGFP) zebrafish embryo assessed as embryo death at 3 uM after 72 hrs post fertilization by fluorescence microscopic analysis. The following applies: in vivo. The format is organism-based.
Data set [18] concerns HUVEC. The experiment in a line: Decrease in VEGFR2 m-RNA expression in HUVEC at 12.5 uM after 12 to 24 hrs by RT-qPCR analysis relative to control. The data set is classed as functional, Homo sapiens. Summed up: as §4
Background: Quantitative PCR measures a nucleic acid by following its amplification.

Data set [19] concerns HUVEC. The experiment in a line: Cytotoxicity against HUVEC assessed as cell death at 100 uM after 24 hrs by MTT assay relative to control. The data set is classed as cell-based. The conditions noted are these: human. Summed up:
as §2

In data set [20] the test system is HUVEC. Kind of data set: Antiangiogenic activity in HUVEC assessed as inhibition of endothelial tube formation at 12.5 to 25 uM after overnight incubation by inverted microscopic analysis. The format is functional, cell-based. The following applies: Homo sapiens. Summed up: as §3
For data set [21], the species on record is Danio rerio. The experiment in a line: Toxicity in zebrafish embryo assessed as reduction in embryo survival at 3.25 uM. The data set is classed as organism-based. The conditions noted are these: in vivo.
In data set [22] the test system is HUVEC. Kind of data set: Cytotoxicity against HUVEC assessed as cell death after 24 hrs by MTT assay relative to control. The following applies: human.

Activity calls are given as the source filed them. The calls are words filed in the database; no cut-off is given here.

In the case of `C[C@H](CCC(=O)O)[C@H]1CC[C@H]2[C@@H]3[C@H](O)C[C@@H]4C[C@H](O)CC[C@]4(C)[C@H]3C[C@H](O)[C@]12C` [CHOLIC ACID], the outcome in data set [1] was Active. Besides, the Activity entry in [2], in data set [4] and in data set [5] was “Non-Toxic” throughout. Also, the result in data set [3] was inactive.

For `C[C@H](CCC(=O)O)[C@H]1CC[C@H]2[C@@H]3CC[C@@H]4C[C@H](O)CC[C@]4(C)[C@H]3C[C@H](O)[C@]12C` [DEOXYCHOLIC ACID], the outcome in data set [6], in data set [1], in [8], in [9] and in data set [10] was Active. The Activity result is given as “Toxic” in [7], “Non-Toxic” in data set [2], “Non-Toxic” in [4] and “Non-Toxic” in data set [5].

Regarding `C[C@H](CCC(=O)O)[C@H]1CC[C@H]2[C@@H]3CC[C@@H]4C[C@H](O)CC[C@]4(C)[C@H]3CC[C@]12C` [LITHOCHOLIC ACID], the Activity result in data set [11] is “Toxic”; in [17] it was “Toxic”; in [19], 75%; in data set [21], “Toxic”; in data set [22], “Toxic”; in data set [5], “Non-Toxic”. The result in data set [12], in data set [13], in data set [14], in [16] and in data set [20] was Active. Also, the “fold change (FC)” value in data set [15] and in data set [18] was 2 each time.
